TRPC4 PAM: allosteric potentiators of mouse TRPC4 channel | Q9QUQ5 | HEK293 TRPC4beta/mu-opioid, DAMGO EC20, Fluo-4 Ca2+ flux; hits give high values | B-score at 10 µM | actives 0.42% (n = 310,000) | AID 2227;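 active means B-score of calcium response area above 5 SD of library B-scores, with initial fluorescence ratio within 5 SD of library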;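 further: B-score of integrated fluorescence ratio over time as area under calcium response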
TRPC4 act: TRPC4 (mouse) channel activation; actives 0.49% (n = 310,000); Q9QUQ5; HEK293 TRPC4beta/mu-opioid, Fluo4 calcium fluorescence; hits give high values; AID 2237; B-score at 10 µM;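 active means B-score above 5 SD of library B-scores, and initial fluorescence ratio not above library mean plus 5 SD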;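 further: positive B-score marks a calcium rise read as TRPC4 activation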
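Technique: kinetic Fluo4 calcium fluorescence; Test system: TRPC4beta and mu-opioid receptor HEK293 stable cells; Measure: B-scored integrated calcium fluorescence ratio; Benchmarks: low control buffer alone, high control maximal DAMGO; Schedule: 45 min room-temperature Fluo4 loading, 110 s read.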
TRPC6 inhibitor: inhibitors of mouse TRPC6 channel | Q61143 | HEK293-TRPC6, membrane potential dye, ACh-evoked depolarization; hits give low values | B-score at 10 µM | actives 1.1% (n = 310,000);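 active means B-score under library mean minus 3 SD, initial fluorescence not abnormally high, positive integrated signal ratio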;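 further: B-score derived from integrated fluorescence ratio over the kinetic read; more negative B-score means stronger inhibition of depolarization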
TRPC6 activator: activates the mouse TRPC6 cation channel; Q61143; HEK293-TRPC6 membrane potential dye fluorescence; hits give high values; actives 0.13% (n = 310,000); B-score at 10 µM;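 active means B-score of the integrated fluorescence ratio above library mean plus 3 SD, and starting fluorescence ratio within library mean plus 5 SD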;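 further: higher score means more depolarization so channel activation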
TRPC4 block: TRPC4 (mouse) channel inhibition | Q9QUQ5 | HEK293 TRPC4beta/mu-opioid, DAMGO-evoked Fluo4 calcium flux; hits give low values | B-score at 10 µM | actives 0.39% (n = 300,000) | AID 2247;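 active means B-score over 3 SD under the library average, no early fluorescence shift, positive overall ratio signal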
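Assay system: HEK293 cells with stable TRPC4beta plus mu-opioid receptor expression. Dosing: single dose. Measured by: Fluo4 Ca2+ flux fluorescence. Also added: DAMGO in two steps, submaximal then maximal. Read-out: B score from integrated Fluo4 fluorescence ratio.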
* hit, by the source's call. Rows were chosen to be rich in hits. Some 2.3% of all compounds tested hit in one or more screens of this group.

How did CCOC(=O)C1(c2ccccc2)CCN(CCC(C#N)(c2ccccc2)c2ccccc2)CC1 do in these assays?
TRPC4 PAM: inactive; TRPC4 act: 94*; TRPC6 inhibitor: inactive; TRPC6 activator: inactive; TRPC4 block: inactive

What do the screens show for `COc1ccc(CN2CCN(Cc3ccccc3F)CC2)cc1`?
TRPC4 PAM: inactive; TRPC4 act: inactive; TRPC6 inhibitor: inactive; TRPC6 activator: inactive; TRPC4 block: inactive

Results for Cc1c(N)c(C)c([N+](=O)[O-])c(C)c1[N+](=O)[O-] ?
TRPC4 PAM: inactive; TRPC4 act: inactive; TRPC6 inhibitor: inactive; TRPC6 activator: inactive; TRPC4 block: -6*

What do the screens show for `O=C(c1cccc(C(F)(F)F)c1)C1CCCN(Cc2ncc[nH]2)C1` (centres undefined)?
TRPC4 PAM: inactive; TRPC4 act: inactive; TRPC6 inhibitor: inactive; TRPC6 activator: inactive; TRPC4 block: inactive

How did O=[N+]([O-])c1cc(-n2cnnn2)c(O)c([N+](=O)[O-])c1 do in these assays?
TRPC4 PAM: inactive; TRPC4 act: inactive; TRPC6 inhibitor: inactive; TRPC6 activator: inactive; TRPC4 block: inactive

What do the screens show for `CCOC(=O)C1(CCc2ccccc2)CCN(Cc2cccc3cnccc23)CC1`?
TRPC4 PAM: inactive; TRPC4 act: inactive; TRPC6 inhibitor: inactive; TRPC6 activator: inactive; TRPC4 block: inactive

What do the screens show for `Cc1ccc(-n2c(C)cc(/C=C3/C(=O)NC(=O)N(Cc4ccco4)C3=O)c2C)cc1`?
TRPC4 PAM: inactive; TRPC4 act: inactive; TRPC6 inhibitor: inactive; TRPC6 activator: inactive; TRPC4 block: inactive

How did COc1ccc(CCC(=O)NCCc2cnc[nH]2)cc1 do in these assays?
TRPC4 PAM: inactive; TRPC4 act: inactive; TRPC6 inhibitor: inactive; TRPC6 activator: inactive; TRPC4 block: inactive

What do the screens show for `Clc1ccc(CCNCc2ccncc2)c(Cl)c1`?
TRPC4 PAM: inactive; TRPC4 act: 50*; TRPC6 inhibitor: inactive; TRPC6 activator: inactive; TRPC4 block: inactive

What do the screens show for `Clc1ccc(CN2CCNCC2)cc1`?
TRPC4 PAM: inactive; TRPC4 act: 54*; TRPC6 inhibitor: inactive; TRPC6 activator: inactive; TRPC4 block: inactive

What do the screens show for `CN1C2c3ccccc3C3C4c5ccccc5C(C31)C(C2[N+](=O)[O-])N4C` (centres undefined)?
TRPC4 PAM: inactive; TRPC4 act: inactive; TRPC6 inhibitor: inactive; TRPC6 activator: inactive; TRPC4 block: inactive

What do the screens show for `Oc1ccc2c3c1O[C@H]1c4oc5ccccc5c4C[C@@]4(O)[C@@H](C2)N(CC2CC2)CC[C@]314`?
TRPC4 PAM: inactive; TRPC4 act: inactive; TRPC6 inhibitor: inactive; TRPC6 activator: inactive; TRPC4 block: -6*

How did COc1ccc(C(O)CNC(C)C)c(F)c1OC (centres undefined) do in these assays?
TRPC4 PAM: inactive; TRPC4 act: inactive; TRPC6 inhibitor: inactive; TRPC6 activator: inactive; TRPC4 block: inactive

Results for Clc1ccc2c(c1)C(c1ccccc1Cl)=NCc1nnc(N3CCN(CCOc4ccccc4)CC3)n1-2 ?
TRPC4 PAM: 29*; TRPC4 act: inactive; TRPC6 inhibitor: inactive; TRPC6 activator: inactive; TRPC4 block: inactive

Results for COc1ccc(NC(=O)N2C[C@@H]3C[C@@H](C2)c2cccc(=O)n2C3)cc1 ?
TRPC4 PAM: inactive; TRPC4 act: inactive; TRPC6 inhibitor: inactive; TRPC6 activator: inactive; TRPC4 block: inactive

How did CCC(=NC1CCN(Cc2ccccc2)CC1)c1c(O)[nH]c(=O)[nH]c1=O do in these assays?
TRPC4 PAM: 10*; TRPC4 act: inactive; TRPC6 inhibitor: inactive; TRPC6 activator: inactive; TRPC4 block: inactive

Results for O=[N+]([O-])c1cnc[nH]1 ?
TRPC4 PAM: inactive; TRPC4 act: inactive; TRPC6 inhibitor: inactive; TRPC6 activator: inactive; TRPC4 block: inactive

How did Clc1ccccc1CN1CCNCC1 do in these assays?
TRPC4 PAM: inactive; TRPC4 act: inactive; TRPC6 inhibitor: inactive; TRPC6 activator: inactive; TRPC4 block: inactive

Results for COc1ccc(OC)c(NP(=O)(Oc2ccccc2)Oc2ccccc2)c1 ?
TRPC4 PAM: 10*; TRPC4 act: inactive; TRPC6 inhibitor: inactive; TRPC6 activator: inactive; TRPC4 block: inactive

What do the screens show for `Nc1ccccc1-[n+]1c(-c2ccccc2)cc(-c2ccccc2)cc1-c1ccccc1`?
TRPC4 PAM: 25*; TRPC4 act: inactive; TRPC6 inhibitor: inactive; TRPC6 activator: inactive; TRPC4 block: inactive

What do the screens show for `Cc1ccccc1CN1CCNCC1`?
TRPC4 PAM: 15*; TRPC4 act: inactive; TRPC6 inhibitor: inactive; TRPC6 activator: inactive; TRPC4 block: inactive

Results for Cc1ccc(Cl)cc1N1CCN(CCN)CC1 ?
TRPC4 PAM: inactive; TRPC4 act: 155*; TRPC6 inhibitor: inactive; TRPC6 activator: inactive; TRPC4 block: inactive

How did CN1CCN(CCOC2c3ccccc3CSc3ccc(Cl)cc32)CC1 (centres undefined) do in these assays?
TRPC4 PAM: inactive; TRPC4 act: inactive; TRPC6 inhibitor: inactive; TRPC6 activator: inactive; TRPC4 block: inactive

What do the screens show for `COc1ccc(C(CNC(=O)c2ccc3c(c2)CCC3)N(C)C)cc1` (centres undefined)?
TRPC4 PAM: inactive; TRPC4 act: 209*; TRPC6 inhibitor: inactive; TRPC6 activator: inactive; TRPC4 block: inactive

How did CCOC(=O)C1(CCc2ccccc2)CCN(Cc2csc(C(C)=O)c2)CC1 do in these assays?
TRPC4 PAM: inactive; TRPC4 act: 49*; TRPC6 inhibitor: inactive; TRPC6 activator: inactive; TRPC4 block: inactive

Results for C=CCn1c(O)c(C(C)=NCCCn2ccnc2)c(=O)[nH]c1=O ?
TRPC4 PAM: inactive; TRPC4 act: inactive; TRPC6 inhibitor: inactive; TRPC6 activator: inactive; TRPC4 block: inactive

How did Brc1cccc(CNCCc2ccc3c(c2)OCO3)c1 do in these assays?
TRPC4 PAM: inactive; TRPC4 act: inactive; TRPC6 inhibitor: inactive; TRPC6 activator: inactive; TRPC4 block: inactive

How did N=c1c[n+](CC23CC4CC(CC(C4)C2)C3)[n-]o1 do in these assays?
TRPC4 PAM: inactive; TRPC4 act: 211*; TRPC6 inhibitor: inactive; TRPC6 activator: inactive; TRPC4 block: inactive

What do the screens show for `CN1CC(C(=O)c2ccc([N+](=O)[O-])cc2)C(c2ccc(Cl)cc2)C1` (centres undefined)?
TRPC4 PAM: 13*; TRPC4 act: inactive; TRPC6 inhibitor: inactive; TRPC6 activator: inactive; TRPC4 block: inactive

How did CN1C2CCC1CC(OC(=O)c1cc(Cl)cc(Cl)c1)C2 (centres undefined) do in these assays?
TRPC4 PAM: 13*; TRPC4 act: inactive; TRPC6 inhibitor: inactive; TRPC6 activator: inactive; TRPC4 block: inactive

Results for Cn1cnc(CCN)c1 ?
TRPC4 PAM: inactive; TRPC4 act: 143*; TRPC6 inhibitor: inactive; TRPC6 activator: inactive; TRPC4 block: inactive

Compound activity as filed in PubChem BioAssay.
